According to ChEMBL document CHEMBL3992522, “Antileishmanial Activity of Pyrazolopyridine Derivatives and Their Potential as an Adjunct Therapy with Miltefosine” (J Med Chem, 2017):
The source made the active and inactive calls. No cut-off for these calls is given here.

Key:
[1] = tested on: Leishmania donovani; experiment: Antileishmanial activity against Leishmania donovani MHOM/IN/80/DD8 amastigote forms harboring luciferase gene infected in mouse J774 cells at 50 uM up to 72 hrs by Giemsa staining based assay relative to control; type: functional; settings: MHOM/IN/80/DD8, J774, 72 h
In short: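 J774 macrophages in chamber slides infected with Dd8 promastigotes (1:10 cell:parasite in methods; 1:8 in legend) for 24 h, then treated 48 and 72 h. Cells methanol-fixed, stained with 20% Giemsa. Amastigotes per 100 macrophages counted against untreated infected controls.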

[2] = tested on: Mus musculus; experiment: Increase in iNOS-mediated NO generation in Balb/c mouse splenocytes infected with Leishmania donovani amastigote forms at 50 mg/kg, ip for 5 consecutive days measured on day 4 and 7 post last treatment followed by soluble Leishmania donovani promastigote antigen-stimulation for 72 hrs by Griess assay relative to control; type: functional
In short: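 Splenocytes from treated infected BALB/c mice (5-day regimen, i.p. test compound, oral miltefosine; n = 5) isolated day 4 and day 7 post-treatment. Cultured in phenol red-free RPMI 1640 with 5 μg/mL SLA for 72 h at 37 °C, 5% CO2. Supernatant nitrite measured by Griess assay at 540 nm against a sodium nitrite standard curve.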

[3] = tested on: Leishmania donovani; experiment: Antileishmanial activity against Leishmania donovani amastigote forms infected in Balb/c mouse assessed as inhibition of parasitic burden in liver at 25 mg/kg, ip administered for 5 consecutive days measured on day 7 post last treatment by Giemsa staining based assay relative to control; settings: 168 h
[4] = tested on: Leishmania donovani; experiment: Antileishmanial activity against Leishmania donovani MHOM/IN/80/DD8 promastigote forms harboring luciferase gene at 50 uM up to 72 hrs by MTT assay relative to control; type: functional; settings: MHOM/IN/80/DD8, 72 h
[5] = tested on: Leishmania donovani; experiment: Induction of mitochondrial membrane potential loss in Leishmania donovani MHOM/IN/80/DD8 promastigote forms at 50 uM after 48 hrs by JC-1 staining based flow cytometry (reference value: 5.02%); type: functional
[6] = tested on: Mus musculus; experiment: Decrease in TGFbeta level in Balb/c mouse splenocytes infected with Leishmania donovani amastigote forms at 25 mg/kg, ip co-treated with 5 mg/kg, po miltefosine administered for 5 consecutive days measured on day 7 post last treatment by sandwich ELISA relative to control; type: functional
In short: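 Splenocytes (2×10^6) from treated infected BALB/c mice taken on day 4 or 7 post-treatment. Cultured in phenol-red-free RPMI 1640 with 5 μg/mL soluble L. donovani antigen for 72 h at 37 °C, 5% CO2. Supernatant cytokines measured by sandwich ELISA against a standard curve. Mean ± SD, n = 5 mice per group, three independent experiments.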

[7] = tested on: Mus musculus; experiment: Restoration of T cell proliferation in Balb/c mouse splenocytes infected with Leishmania donovani amastigote forms at <25 mg/kg, ip administered for 5 consecutive days measured on day 4 and 7 post last treatment followed by soluble Leishmania donovani promastigote antigen-stimulation for 72 hrs by MTT assay relative to control
[8] = tested on: Leishmania donovani; experiment: Antileishmanial activity against Leishmania donovani MHOM/IN/80/DD8 promastigote forms harboring luciferase gene at 6.25 to 12.5 uM up to 4 days by Steady-Glo reagent based luminescence assay; type: functional
In short: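 Log-phase luciferase promastigotes at 1.0×10^6 at 24 °C, pH 7.4, given two-fold dilutions from 200 to 6.25 µM. RLU in lysed cultures measured daily for up to 4 days to plot growth curves. Three independent experiments.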

[9] = Stability in pH 1.2 simulated gastric fluid at 5 ug/ml after 120 mins by HPLC method
In short: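 Incubated in simulated gastric fluid (pH 1.2) or simulated intestinal fluid (pH 6.5); percentage remaining intact determined after 120 min.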

[10] = tested on: Leishmania donovani; experiment: Antileishmanial activity against Leishmania donovani amastigote forms infected in Balb/c mouse assessed as inhibition of parasitic burden in spleen at 100 mg/kg, ip administered for 5 consecutive days measured on day 7 post last treatment by Giemsa staining based assay relative to control; type: functional; settings: 168 h
[11] = tested on: Leishmania donovani; experiment: Induction of mitochondrial membrane potential loss in Leishmania donovani MHOM/IN/80/DD8 promastigote forms at 50 uM after 6 hrs by JC-1 staining based flow cytometry (reference value: 5.02%); type: functional
[12] = tested on: Mus musculus; experiment: Restoration of T cell proliferation in Balb/c mouse splenocytes infected with Leishmania donovani amastigote forms at 25 mg/kg, ip co-treated with 5 mg/kg, po miltefosine administered for 5 consecutive days measured on day 4 post last treatment followed by soluble Leishmania donovani promastigote antigen-stimulation for 72 hrs by MTT assay relative to control; type: functional
In short: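 Splenocytes from treated infected BALB/c mice (day 4 or 7 post-treatment) isolated by Ficoll gradient, plated at 10^5/well in triplicate in phenol red-free RPMI 1640, stimulated with 5 μg/mL SLA for 72 h at 37 °C, 5% CO2. Proliferation read by MTT (0.5 mg/mL), formazan dissolved in DMSO, OD 540 nm.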

[13] = tested on: Leishmania donovani; experiment: Antileishmanial activity against Leishmania donovani amastigote forms infected in Balb/c mouse assessed as inhibition of parasitic burden in liver at 100 mg/kg, ip administered for 5 consecutive days measured on day 7 post last treatment by Giemsa staining based assay relative to control; type: functional; settings: 168 h
[14] = tested on: Mus musculus; experiment: Increase in TNFalpha level in Balb/c mouse splenocytes infected with Leishmania donovani amastigote forms at 25 mg/kg, ip co-treated with 5 mg/kg, po miltefosine administered for 5 consecutive days measured on day 4 post last treatment by sandwich ELISA relative to control; type: functional
In short: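 BALB/c mice infected with L. donovani (15 days); treatment for 5 consecutive days, test compound i.p. in 8% DMSO/water, miltefosine oral in TDW; sacrificed day 4 and day 7 post-treatment, n = 5 per group. Splenocytes (2×10^6) cultured 72 h in phenol red-free RPMI 1640 with 5 μg/mL SLA; supernatant cytokines by sandwich ELISA.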

[15] = Selectivity index, ratio of CC50 for mouse J774 cells to IC50 for Leishmania donovani MHOM/IN/80/DD8 amastigote forms infected in mouse J774 cells; type: toxicity, cell-based; settings: read-out: Ratio CC50/IC50
In short: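 CC50: Vero or J774 cells (1×10^5/well) exposed 72 h to seven two-fold dilutions, 500–7.81 μM; MTT 2 h at 37 °C, formazan in DMSO read at 540 nm. IC50: luciferase-expressing Dd8 amastigotes in J774 macrophages (1:8), 72 h, luminescence, four-parameter Hill fit. SI = CC50/IC50, IC50 mean of three experiments.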

[16] = tested on: Leishmania donovani; experiment: Antileishmanial activity against Leishmania donovani MHOM/IN/80/DD8 amastigote forms harboring luciferase gene infected in mouse J774 cells at 25 uM after 72 hrs by Steady-Glo reagent based luminescence assay relative to control; type: functional; settings: MHOM/IN/80/DD8, J774, 72 h, read-out: GI
In short: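 Stationary-phase luciferase-expressing Dd8 promastigotes infected into J774 macrophages (4×10^4/mL seeded, 24 h, 37 °C, 5% CO2) at 1:8 macrophage:parasite for 24 h. Non-internalised parasites washed off. Compounds added at 50 and 25 µM in RPMI/10% FBS for 72 h. Lysis with Steady-Glo luciferin reagent plus PBS, luminescence read. Inhibition relative to untreated infected controls.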

[17] = tested on: Leishmania donovani; experiment: Induction of apoptosis in Leishmania donovani MHOM/IN/80/DD8 promastigote forms assessed as early apoptotic cells at 50 uM after 48 hrs by Annexin V-FITC/propidium iodide staining based flow cytometry (reference value: 7.41%); type: functional

## COc1ccc(C2C3=C(CCC3=O)Nc3c2c(-c2c[nH]c4ccccc24)nn3-c2ccc(Cl)c(Cl)c2)cc1OC (configuration not stated)
[1]
  inhibition at 50 µM: > 93%
[2]
  fold change (FC): 4.7
[3]
  inhibition in vivo at 25 mg/kg: > 48%
[4]
  inhibition at 50 µM: > 95%
[5]
  Activity: 44.9%
[6]
  inhibition (INH): 93%
[7]
  fold change (FC): 2.2 - 3.4
[8]
  Activity: Active
[9]
  Stability: 85%
[10]
  inhibition in vivo at 100 mg/kg: 90%
[11]
  Activity: 15.2%
[12]
  fold change (FC): 9.9
[13]
  inhibition in vivo at 100 mg/kg: 92.7%
[14]
  fold change (FC): 7.4
[15]
  selectivity ratio: 101
[16]
  inhibition of growth at 25 µM: 96.8%
[17]
  Activity: 11.6%
